PubChem BioAssay
Activity calls are given as the source filed them.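 The calls were made as follows, unless noted: active = Her2 level under about 52% in both replicate screens, with viability over 70% of control (limit read from the data); inconclusive = Her2 under the limit in one screen only, or viability under 70%; inactive = Her2 level above the set limit.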

Experiments:
[1] = Her2 expression decrease, cell viability multiplex – SKBR3 breast tumor cells, AlphaScreen, ATP viability, primary screen (AID 461); settings: SKBR3 Her2 protein level, 18-24 h, measured here: SKBR3 viability, ATP luminescence, at 10 µM;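 as to Her2 level: lower value means less Her2 protein in the cells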;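 as to viability: percent of carrier control wells set as 100% viability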
[2] = biological target: Receptor tyrosine-protein kinase erbB-2 (Homo sapiens) (UniProt P04626); experiment: as above; settings: 18-24 h, at 10 µM, stronger effect = lower value
Sequence of Receptor tyrosine-protein kinase erbB-2 (Homo sapiens) (P04626 whole entry, looked up): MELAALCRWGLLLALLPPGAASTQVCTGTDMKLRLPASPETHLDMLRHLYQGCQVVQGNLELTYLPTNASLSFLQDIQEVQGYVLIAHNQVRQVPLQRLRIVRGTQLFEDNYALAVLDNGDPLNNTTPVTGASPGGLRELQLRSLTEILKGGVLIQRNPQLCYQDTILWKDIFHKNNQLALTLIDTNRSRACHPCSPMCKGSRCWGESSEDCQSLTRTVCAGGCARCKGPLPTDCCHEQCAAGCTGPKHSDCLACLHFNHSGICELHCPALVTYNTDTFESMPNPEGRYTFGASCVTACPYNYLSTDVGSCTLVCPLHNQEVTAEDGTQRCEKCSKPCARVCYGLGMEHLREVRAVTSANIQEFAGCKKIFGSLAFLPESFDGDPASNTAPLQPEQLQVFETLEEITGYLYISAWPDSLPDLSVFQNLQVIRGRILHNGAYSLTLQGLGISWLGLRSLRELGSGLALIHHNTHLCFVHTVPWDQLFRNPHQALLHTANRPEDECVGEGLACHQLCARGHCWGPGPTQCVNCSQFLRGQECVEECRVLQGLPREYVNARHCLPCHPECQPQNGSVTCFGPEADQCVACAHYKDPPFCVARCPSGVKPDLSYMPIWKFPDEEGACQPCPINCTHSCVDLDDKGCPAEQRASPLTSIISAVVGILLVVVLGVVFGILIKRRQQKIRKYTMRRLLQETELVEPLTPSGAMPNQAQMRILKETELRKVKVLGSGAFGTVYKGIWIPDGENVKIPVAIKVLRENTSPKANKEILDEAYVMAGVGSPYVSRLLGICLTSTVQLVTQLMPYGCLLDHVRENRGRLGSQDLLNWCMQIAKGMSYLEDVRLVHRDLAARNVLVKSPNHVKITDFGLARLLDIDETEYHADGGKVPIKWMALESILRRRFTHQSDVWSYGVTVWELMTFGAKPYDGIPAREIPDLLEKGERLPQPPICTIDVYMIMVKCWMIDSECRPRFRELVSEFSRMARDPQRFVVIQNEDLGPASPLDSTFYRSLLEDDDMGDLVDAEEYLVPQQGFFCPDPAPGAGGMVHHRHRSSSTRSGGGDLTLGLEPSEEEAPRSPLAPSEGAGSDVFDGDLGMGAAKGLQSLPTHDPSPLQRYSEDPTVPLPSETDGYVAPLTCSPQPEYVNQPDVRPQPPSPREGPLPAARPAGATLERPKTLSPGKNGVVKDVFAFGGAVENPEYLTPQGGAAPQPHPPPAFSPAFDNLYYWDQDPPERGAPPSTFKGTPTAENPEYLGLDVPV

[3] = reduced viability of SK-BR-3 breast cancer cells – cell-based, 24 h, human, pilot screen (AID 572;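 active = viability at or below 10% of carrier control in both of two separate runs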;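 also: compound exposure lasted between 18 and 24 h rather than exactly 24 h; 100% = carrier-treated control wells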); settings: SK-BR-3 viability, CellTiter-Glo luminescence, at 10 µM, stronger effect = lower value
[4] = HUVEC growth inhibition – cell-based, human, primary screen (AID 575;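 active = viability at or below 30% in both replicate assays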;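 also: 100% = median of untreated cell wells with 0.1% DMSO on each plate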); settings: HUVEC proliferation, CellTiter-Glo luminescence, 72 h; at 10 µM; stronger effect = lower value
Method in brief: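 System: primary human umbilical vein endothelial cells; Quantity: 1250 endothelial cells in each well; Buffer or medium: supplemented EBM, 2% fetal bovine serum; Doses: one dose, 10 µM final, 0.1% DMSO; Incubation: 72 h compound incubation; Technique: ATP-based CellTiter-Glo luminescent read; Evaluation: percent of median DMSO-control luminescence; Controls: vehicle and MePR control wells.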

[5] = H69AR cell proliferation blockers – human, duplicate replicates, primary screen (AID 580;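 active = viability at or under a set limit in both replicates, limit being median viability minus 3 SD, cut at about 48% in these data, passing the limit was not always enough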;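 also: 100% = mean luminescence of untreated wells and 0% = no signal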); settings: H69AR lung tumor cells viability, ATP luminescence, 72 h; at 10 µM; stronger effect = lower value
[6] = MRP1 drug-resistance reversers in H69AR cells – cell-based, doxorubicin co-treatment, pilot screen (AID 601;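 active = viability loss from added drug above about 55%, and viability with drug at most 40%, in both replicates, limit read from the data, passing the limit was not always enough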); settings: CellTiter-Glo, 72 h, at 10 µM; for differential viability (reversal): stronger effect = higher value
[7] = yeast transport mutant growth inhibition pilot in 384-well plates, post-Golgi transport modulator project (AID 636; in the data active = inhibition above about 31%); settings: absorbance 615 nm, about 18 h, stronger effect = higher value
[8] = growth suppression of yeast trafficking mutant, preliminary HTS, modulators of trafficking downstream of Golgi apparatus project, 1536-format plate, OD 615 nm (AID 637; in the data active = inhibition above about 30%); settings: yeast transport mutant growth, absorbance 615 nm, 18 h; stronger effect = higher value
[9] = H69AR cells + 2 uM doxorubicin, measured here: viability with 2 uM doxorubicin, stronger effect = lower value
[10] = H69AR cells, compound alone cytotoxicity

Row | Compound | viability [1] [%] | Her2 level [2] | viability [3] | viability [4] | viability [5] | differential viability (reversal) ([6]; H69AR cells + 2 uM doxorubicin) | viability [6, 9] [%] | viability [6, 10] [%] | inhibition [7] | inhibition [8]
1 | COc1ccc(Cl)cc1NC(=O)COc1cccc(-n2cnnn2)c1 | 110 | 80% (inactive) | 110% (inactive) | 98.5% (inactive) | 86.4% (inactive) | 4.85% (inactive) | 81.5 | 86.4 | -5.87% (inactive) | 1.61% (inactive)
2 | CN(C)Cc1c(O)ccc2oc(Cc3ccccc3)cc12 | 90 | 86% (inactive) | 90% (inactive) | 91.2% (inactive) | 91% (inactive) | 11% (inactive) | 80 | 91 | -6.67% (inactive) | -2.42% (inactive)
3 | COc1ccc(N2CCN(CCNS(=O)(=O)c3cccc4nsnc34)CC2)cc1 | 98 | 91% (inactive) | 98% (inactive) | 102% (inactive) | 91.1% (inactive) | -2.98% (inactive) | 94.1 | 91.1 | -5.2% (inactive) | 1.11% (inactive)
4 | Cc1ccc2c(c1)c1c3n2CC(=C2C(=O)OC(C)(C)OC2=O)NC3CCC1 (stereo not given) | 103 | 73% (inactive) | 103% (inactive) | 73.1% (inactive) | 94.6% (inactive) | 9.35% (inactive) | 85.3 | 94.6 | -4.67% (inactive) | -4.59% (inactive)
5 | CC(C)(C)n1nnnc1C(c1cccc(C#N)c1)N1CCC(Cc2ccccc2)CC1 (stereo not given) | 87.5 | 86% (inactive) | 87.5% (inactive) | 114% (inactive) | 86.1% (inactive) | -0.44% (inactive) | 86.6 | 86.1 | -0.79% (inactive) | 1.77% (inactive)
6 | Cn1nnc2c(sc3nc(N4CCOCC4)c4c(c32)CCCC4)c1=O | 100 | 114% (inactive) | 100% (inactive) | 90.9% (inactive) | 81.6% (inactive) | -7.71% (inactive) | 89.3 | 81.6 | -0.53% (inactive) | -5.08% (inactive)
7 | COc1ccc(Cc2nnc3n2N=C(c2cc4ccccc4o2)CS3)cc1OC | 77 | 79.5% (inactive) | 77% (inactive) | 64.4% (inactive) | 35% (active) | -20% (inactive) | 55 | 35 | -7.03% (inactive) | -0.67% (inactive)
8 | CCn1c(C(=O)N2CCCC(C(=O)O)C2)cc2sccc21 (stereo not given) | 103 | 98.5% (inactive) | 103% (inactive) | 101% (inactive) | 93.8% (inactive) | 6.41% (inactive) | 87.4 | 93.8 | 0.53% (inactive) | -1.15% (inactive)
9 | CN1CCN(c2ncnc3c2cnn3-c2ccc(Cl)cc2)CC1 | 109 | 94% (inactive) | 109% (inactive) | 53.6% (inactive) | 89.3% (inactive) | 1.02% (inactive) | 88.3 | 89.3 | -0.27% (inactive) | 2.5% (inactive)
10 | CC(=O)NC1(C(F)(F)F)NC(=O)N(CC(C)C)C1=O (stereo not given) | 103 | 109% (inactive) | 103% (inactive) | 91.1% (inactive) | 102% (inactive) | 18.8% (inactive) | 83.6 | 102 | -2.3% (inactive) | -0.66% (inactive)
11 | COC(=O)/C=c1\sc2ncnn2c1=O | 95 | 97.5% (inactive) | 95% (inactive) | 72.5% (inactive) | 78.7% (inactive) | -3.79% (inactive) | 82.5 | 78.7 | 1.62% (inactive) | 4.92% (inactive)
12 | COc1ccc(CN(C(=O)c2ccccc2OC)C2CCS(=O)(=O)C2)cc1 (stereo not given) | 95 | 90.5% (inactive) | 95% (inactive) | 115% (inactive) | 96.8% (inactive) | 7.03% (inactive) | 89.8 | 96.8 | -0.53% (inactive) | 9.34% (inactive)
13 | CC1CCc2cc(F)cc3c(O)c(C(=O)Nc4cnccn4)c(=O)n1c23 (stereo not given) | 97.5 | 82.5% (inactive) | 97.5% (inactive) | 99.9% (inactive) | 92.8% (inactive) | -1.42% (inactive) | 94.2 | 92.8 | -0.92% (inactive) | 4.52% (inactive)
14 | Cc1cc2ncn(S(=O)(=O)c3ccc(S(=O)(=O)N4CCOCC4)cc3)c2cc1C | 91.5 | 91.5% (inactive) | 91.5% (inactive) | 102% (inactive) | 98.3% (inactive) | 0.945% (inactive) | 97.3 | 98.3 | -1.47% (inactive) | -7.1% (inactive)
15 | CCOC(=O)N1CCN(Cc2ccccc2F)CC1 | 102 | 81% (inactive) | 102% (inactive) | 98.1% (inactive) | 85% (inactive) | -2.15% (inactive) | 87.2 | 85 | -7.33% (inactive) | 2.3% (inactive)
16 | CCn1c(CSc2ncccn2)nnc1SCC(=O)N1c2ccccc2CC1C (stereo not given) | 96 | 87.5% (inactive) | 96% (inactive) | 87.5% (inactive) | 96.3% (inactive) | 11.9% (inactive) | 84.3 | 96.3 | -5.73% (inactive) | 5.41% (inactive)
